Source: the RNAGym collection of RNA variant scans (doi:10.1126/science.aae0568)
This sample holds only a part of the variants without activity.

B1: tRNA (parent)
chain: GUUCCGUUGGCGUAAUGGUAACGCGUCUCCCUCCUAAGGAGAAGACUGCGGGUUCGAGUCCCGUACGGAACG

Variants of: B1
Assay: yeast fitness relative to wild type (ratio to wild type); higher = fitter; tRNA-Arg(CCU), competitive growth, 37 C, YPD
How it was run: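 A pool of Saccharomyces cerevisiae strains, each with a tRNA-Arg(CCU) gene variant at the native genomic locus, was competed in YPD at 37°C for 24 hours across six parallel replicates. The variants had been chemically synthesised at a 3% per-site mutation rate over 69 sites, and gene amplicons before and after competition were read by 100-nucleotide paired-end sequencing. Darwinian fitness relative to wild type rested on changes in genotype frequencies. Genotypes required ≥ 100 starting reads, and estimates < 0.5 were set to 0.5.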

Row | Variant | yeast fitness
1 | C22U A36C A45C | ≤ 0.5
2 | C22U G38C G41C A65G | ≤ 0.5
3 | C22U A45G G56C | 0.602
4 | C22U C27G A40C | 0.55
5 | C22U C29G A42G | 0.697
6 | C22G U28A C31G C55A G68C | 0.539
7 | C22U C30G U54C C62G A65U | ≤ 0.5
8 | C22U U32C C46G U53G G68C | 0.544
9 | C22U A37G | 0.662
10 | C22U G52A | 0.675
11 | C22U C34G G39A C49U | ≤ 0.5
12 | C22U A42U G51C C62U A70U | 0.505
13 | C22U U28C C29G C33A C60A A70C | ≤ 0.5
14 | C22U U32C C46U U54G | 0.593
15 | C22U C30U A57C | 0.528
16 | C22U C30U A37G G68A | ≤ 0.5
17 | C22U C24G C55U A65G | ≤ 0.5
18 | C22U C29G | 0.657
19 | C22U A40G C61U U64G A69U | ≤ 0.5
20 | C22U U32C A65C | 0.701
21 | C22U C24G U28A A45C G51A A57C C61U | ≤ 0.5
22 | C22U A36G C55A | ≤ 0.5
23 | C22U C24G A65U | ≤ 0.5
24 | C22U A40U A65U | ≤ 0.5

Row | Variant | yeast fitness
25 | C22U C34G A40C C46G | ≤ 0.5
26 | C22U C30G | 0.515
27 | C22U C30U | 0.758
28 | C22U C30A | 0.706
29 | C22U C31A C60U | ≤ 0.5
30 | C22U C31A C60G | ≤ 0.5
31 | C22G G68U | 0.865
32 | C22G G68C | 0.696
33 | C22U C55A A65G C66U | 0.585
34 | C22U A43C U53C C62G | ≤ 0.5
35 | C22U C30A C31U | ≤ 0.5
36 | C22G U54A C55U C66A | ≤ 0.5
37 | C22U A36G | 0.948
38 | C22U C29G C33U C61U A69C | ≤ 0.5
39 | C22U C33U A42U A69C | 0.629
40 | C22U G52C C55U A65U | ≤ 0.5
41 | C22U C24G U35C G56C | ≤ 0.5
42 | C22U A40G A43U C46G C49G C62U U64C | ≤ 0.5
43 | C22U G44A | 0.865
44 | C22U G25A A42C C49G U59A A65U | ≤ 0.5
45 | C22U U28C C61A C62U | ≤ 0.5
46 | C22G U35C C46U C55G | ≤ 0.5
47 | C22U G56C C60A C62G | 0.523
48 | C22U C49G U53A G63C | 0.609

Row | Variant | yeast fitness
49 | C22U U28G A45G | ≤ 0.5
50 | C22U C33G C34A A43C C55U | ≤ 0.5
51 | C22U C34U C55U | 0.586
52 | C22G U26C C33U A37U A40C G63C | ≤ 0.5
53 | C22G U26G C27G U53A | ≤ 0.5
54 | C22U C61G A69G | 0.574
55 | C22U C30G A65C C66U | 0.62
56 | C22U C30A U64A | 0.574
57 | C22U C31G | 0.834
58 | C22U C31U | 0.94
59 | C22U A36G G51C | ≤ 0.5
60 | C22U C24G A36C A70C | ≤ 0.5
61 | C22U A42G A45C | ≤ 0.5
62 | C22U C31G U35A C49U C66U G67A | ≤ 0.5
63 | C22U C27A A45G G48C | ≤ 0.5
64 | C22U C34U A36U U53C | ≤ 0.5
65 | C22U C29G C34G A42U U54C G56A | ≤ 0.5
66 | C22G U47A C49U | 0.638
67 | C22U G44C G63A | ≤ 0.5
68 | C22U C24G A69C | 0.539
69 | C22U C30U A37U C46G U64A G67A | ≤ 0.5
70 | C22U U28C C29G C33A | ≤ 0.5
71 | C22U C46U G51C | ≤ 0.5
72 | C22U U32G C34U A40G A70U | 0.563

Row | Variant | yeast fitness
73 | C22U G25A G41C U54G C61U | ≤ 0.5
74 | C22U C34G | 0.597
75 | C22U G25A G48C A57G | ≤ 0.5
76 | C22U C49A A69G | ≤ 0.5
77 | C22U C24G U28A A45C A57C C61U | 0.581
78 | C22U C61G | 0.586
79 | C22U C61A | 0.612
80 | C22U U35C | 0.731
81 | C22U C30U U47C U54A | ≤ 0.5
82 | C22U C27U A57G | 0.53
83 | C22U G41A A69C | ≤ 0.5
84 | C22U C49G U53A A65G | ≤ 0.5
85 | C22U A43G A57U | 0.59
86 | C22U A40C C66U | 0.523
87 | C22U C31G A36U | ≤ 0.5
88 | C22U C33G C34A A43C A65U | ≤ 0.5
89 | C22U A37U G50C C66U | 0.697
90 | C22U C24U G50C | 0.618
91 | C22U G23A C66G G67A | ≤ 0.5
92 | C22U C60U C61A G63C A65U | ≤ 0.5
93 | C22U G63C G68U | ≤ 0.5
94 | C22G U32G | 0.626
95 | C22G U32C | 1
96 | C22U G50A G56A | 0.793

Row | Variant | yeast fitness
97 | C22U C29U G41A C62G | ≤ 0.5
98 | C22U A37U G50C | 0.634
99 | C22U A45G G58C | 0.608
100 | C22U G58A | 0.926
101 | C22U G58C | 0.883
102 | C22U U35C C49U | ≤ 0.5
103 | C22U A36C C49U A65G | 0.528
104 | C22U U26C G63U | ≤ 0.5
105 | C22U U26C A37C G41C | ≤ 0.5
106 | C22U C46G C49A G56A C60A A70C | 0.534
107 | C22U C34U C60G A69G | 0.58
108 | C22U U28A C34G G38A G51A | ≤ 0.5
109 | C22U G25A G41A C46A A69C | 0.599
110 | C22U C24U | 0.885
111 | C22U C24G | 0.583
112 | C22U C30G G52A | 0.514
113 | C22U C27G G41A C55U | ≤ 0.5
114 | C22U U26A A40G G67C | ≤ 0.5
115 | C22U U35C C49U C66U | 0.586
116 | C22U A37G A45U G52A | 0.588
117 | C22U A37G G48C | 0.54
118 | C22U C24G C30U G44A G56A | ≤ 0.5
119 | C22U C29U C49A | ≤ 0.5
120 | C22U G48A G56A C60U | ≤ 0.5

Row | Variant | yeast fitness
121 | C22U C29U A37U | ≤ 0.5
122 | C22U C24A A43C C55U | ≤ 0.5
123 | C22U G68U | 0.845
124 | C22G U53G C55U | ≤ 0.5
125 | C22U C29U C33U A37C C55A | 0.615
126 | C22U A42G | 0.794
127 | C22U A42U | 0.749
128 | C22U A42C | 0.808
129 | C22U C46G C49A U54C G56A C60A A70C | ≤ 0.5
130 | C22U A40U C61A G68A | ≤ 0.5
131 | C22U C24U A36C A45G G56C | ≤ 0.5
132 | C22U U35A G52A | ≤ 0.5
133 | C22U C27G A40G A42G | ≤ 0.5
134 | C22G U32C G58A | 0.654
135 | C22U A36G G51A C66U | 0.588
136 | C22U C24A G56A A70U | ≤ 0.5
137 | C22U A45C | 0.75
138 | C22U A45U | 0.909
139 | C22U C24G C61A | 0.53
140 | C22U U32A | 0.733
141 | C22U C29A C34A G41C A45C U47A C55A | ≤ 0.5
142 | C22U G51C A65U | ≤ 0.5
143 | C22U A42G C61U | 0.612
144 | C22U G48A | 0.89

Row | Variant | yeast fitness
145 | C22U A45U A69U | 0.804
146 | C22U A36C C66A | ≤ 0.5
147 | C22U A65C | 0.708
148 | C22U A65G | 0.835
149 | C22U A65U | 0.748
150 | C22U C31G G50A | 0.606
151 | C22U A40C C62U | 0.648
152 | C22U C31G C49U | 0.552
153 | C22U C46A C61U | ≤ 0.5
154 | C22U C29G A40C A57C | ≤ 0.5
155 | C22U A43U C55G C61U | 0.659
156 | C22U A43C | 0.712
157 | C22U C31G U53A | ≤ 0.5
158 | C22G U47A U54A C61G | ≤ 0.5
159 | C22U C34G A36U U47C A65C | ≤ 0.5
160 | C22U G56C A57C C61G | ≤ 0.5
161 | C22U A57U C66U | 0.553
162 | C22U U32G C34U A40G A42G C66U | 0.561
163 | C22U U32G C34U A40G C49U C66U | 0.552
164 | C22U G50C | 0.818
165 | C22U G50A | 0.875
166 | C22U G50U | 0.669
167 | C22U C66U A69U | 0.6
